Test results published in ChEMBL document CHEMBL4007404, “Identification of High-Potency Human TLR8 and Dual TLR7/TLR8 Agonists in Pyrimidine-2,4-diamines” (J Med Chem, 2017).
The source made the active and inactive calls. The calls are words filed in the database; no cut-off is given here.

Columns and labels:
Type in all cases: cell-based
[1] = target: Toll-like receptor 3 (Homo sapiens) (UniProt O15455); assay: Activity at human TLR3 expressed in HEK293 cells co-expressing secreted alkaline phosphatase assessed as induction of NF-kappaB/AP-1 promoter activity by measuring increase in secreted alkaline phosphatase level by spectrophotometric method
Sequence of Toll-like receptor 3 (Homo sapiens) (O15455 whole entry): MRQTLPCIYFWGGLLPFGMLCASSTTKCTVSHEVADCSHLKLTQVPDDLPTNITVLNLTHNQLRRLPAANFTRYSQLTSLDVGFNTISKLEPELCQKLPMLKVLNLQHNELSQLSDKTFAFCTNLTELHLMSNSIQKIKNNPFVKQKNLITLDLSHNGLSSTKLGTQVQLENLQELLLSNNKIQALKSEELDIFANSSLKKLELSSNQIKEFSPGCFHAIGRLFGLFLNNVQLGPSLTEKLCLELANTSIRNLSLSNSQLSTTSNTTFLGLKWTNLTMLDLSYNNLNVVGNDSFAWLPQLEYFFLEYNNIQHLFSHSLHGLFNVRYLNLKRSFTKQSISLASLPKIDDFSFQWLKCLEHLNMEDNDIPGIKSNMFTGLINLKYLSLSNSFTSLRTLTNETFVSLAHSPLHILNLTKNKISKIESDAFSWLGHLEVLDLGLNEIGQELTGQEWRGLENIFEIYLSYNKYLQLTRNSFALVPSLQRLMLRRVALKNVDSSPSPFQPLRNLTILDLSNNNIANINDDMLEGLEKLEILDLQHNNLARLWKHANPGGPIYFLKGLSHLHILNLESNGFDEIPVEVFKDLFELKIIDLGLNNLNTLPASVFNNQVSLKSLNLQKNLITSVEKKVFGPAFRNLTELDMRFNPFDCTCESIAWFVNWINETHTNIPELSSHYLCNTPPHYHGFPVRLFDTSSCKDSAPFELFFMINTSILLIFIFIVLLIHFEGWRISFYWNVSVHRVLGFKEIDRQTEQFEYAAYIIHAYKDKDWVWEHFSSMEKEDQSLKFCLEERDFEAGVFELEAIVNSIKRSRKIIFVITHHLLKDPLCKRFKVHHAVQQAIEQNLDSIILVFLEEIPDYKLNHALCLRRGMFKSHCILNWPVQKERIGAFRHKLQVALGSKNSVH
Procedure, shortened: (§1)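 HEK293 cells stably co-transfected with the relevant human TLR (2, 3, 4, 5, 7, 8 or 9) plus an NF-κB/AP-1-driven secreted alkaline phosphatase reporter, kept in selection medium. Cells at ~10⁵ cells/ml were exposed to graded concentrations of stimuli in 384-well format, liquid-handler assisted. Supernatant sAP was read at 620 nm with an alkaline phosphatase-specific chromogen.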

[2] = target: Toll-like receptor 4 (Homo sapiens) (UniProt O00206); assay: Activity at human TLR4 expressed in HEK293 cells co-expressing secreted alkaline phosphatase assessed as induction of NF-kappaB/AP-1 promoter activity by measuring increase in secreted alkaline phosphatase level by spectrophotometric method; procedure, shortened: as §1
Sequence of Toll-like receptor 4 (Homo sapiens) (O00206 whole entry): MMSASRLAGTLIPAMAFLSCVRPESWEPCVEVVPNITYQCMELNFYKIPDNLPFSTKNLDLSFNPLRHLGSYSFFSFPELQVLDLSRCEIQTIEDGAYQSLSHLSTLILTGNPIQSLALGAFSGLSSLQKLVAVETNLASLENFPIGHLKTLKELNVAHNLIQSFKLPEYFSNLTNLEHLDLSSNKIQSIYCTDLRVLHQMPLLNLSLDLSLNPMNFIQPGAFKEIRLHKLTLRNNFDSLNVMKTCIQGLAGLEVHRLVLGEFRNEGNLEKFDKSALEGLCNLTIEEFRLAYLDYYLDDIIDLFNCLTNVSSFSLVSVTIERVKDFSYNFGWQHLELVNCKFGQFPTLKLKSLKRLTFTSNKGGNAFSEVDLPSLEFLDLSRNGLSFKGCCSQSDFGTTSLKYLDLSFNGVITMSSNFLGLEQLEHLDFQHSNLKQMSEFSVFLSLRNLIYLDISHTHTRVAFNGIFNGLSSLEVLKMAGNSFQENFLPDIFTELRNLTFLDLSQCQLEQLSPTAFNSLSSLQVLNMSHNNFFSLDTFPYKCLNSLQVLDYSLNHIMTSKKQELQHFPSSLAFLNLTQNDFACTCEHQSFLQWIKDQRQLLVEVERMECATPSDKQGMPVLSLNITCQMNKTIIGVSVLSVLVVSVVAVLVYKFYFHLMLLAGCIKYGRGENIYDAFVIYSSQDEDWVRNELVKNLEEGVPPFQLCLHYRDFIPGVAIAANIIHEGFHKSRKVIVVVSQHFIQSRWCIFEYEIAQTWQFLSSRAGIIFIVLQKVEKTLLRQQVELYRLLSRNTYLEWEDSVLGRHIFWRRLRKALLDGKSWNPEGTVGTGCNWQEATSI

Toll-like receptor 8 = target: T1, Toll-like receptor 8 (Homo sapiens, UniProt Q9NR97); assay: Agonist activity at human TLR8 expressed in HEK293 cells co-expressing secreted alkaline phosphatase assessed as induction of NF-kappaB/AP-1 promoter activity by measuring increase in secreted alkaline phosphatase level by spectrophotometric method; procedure, shortened: as §1
T1 sequence (Q9NR97 whole entry): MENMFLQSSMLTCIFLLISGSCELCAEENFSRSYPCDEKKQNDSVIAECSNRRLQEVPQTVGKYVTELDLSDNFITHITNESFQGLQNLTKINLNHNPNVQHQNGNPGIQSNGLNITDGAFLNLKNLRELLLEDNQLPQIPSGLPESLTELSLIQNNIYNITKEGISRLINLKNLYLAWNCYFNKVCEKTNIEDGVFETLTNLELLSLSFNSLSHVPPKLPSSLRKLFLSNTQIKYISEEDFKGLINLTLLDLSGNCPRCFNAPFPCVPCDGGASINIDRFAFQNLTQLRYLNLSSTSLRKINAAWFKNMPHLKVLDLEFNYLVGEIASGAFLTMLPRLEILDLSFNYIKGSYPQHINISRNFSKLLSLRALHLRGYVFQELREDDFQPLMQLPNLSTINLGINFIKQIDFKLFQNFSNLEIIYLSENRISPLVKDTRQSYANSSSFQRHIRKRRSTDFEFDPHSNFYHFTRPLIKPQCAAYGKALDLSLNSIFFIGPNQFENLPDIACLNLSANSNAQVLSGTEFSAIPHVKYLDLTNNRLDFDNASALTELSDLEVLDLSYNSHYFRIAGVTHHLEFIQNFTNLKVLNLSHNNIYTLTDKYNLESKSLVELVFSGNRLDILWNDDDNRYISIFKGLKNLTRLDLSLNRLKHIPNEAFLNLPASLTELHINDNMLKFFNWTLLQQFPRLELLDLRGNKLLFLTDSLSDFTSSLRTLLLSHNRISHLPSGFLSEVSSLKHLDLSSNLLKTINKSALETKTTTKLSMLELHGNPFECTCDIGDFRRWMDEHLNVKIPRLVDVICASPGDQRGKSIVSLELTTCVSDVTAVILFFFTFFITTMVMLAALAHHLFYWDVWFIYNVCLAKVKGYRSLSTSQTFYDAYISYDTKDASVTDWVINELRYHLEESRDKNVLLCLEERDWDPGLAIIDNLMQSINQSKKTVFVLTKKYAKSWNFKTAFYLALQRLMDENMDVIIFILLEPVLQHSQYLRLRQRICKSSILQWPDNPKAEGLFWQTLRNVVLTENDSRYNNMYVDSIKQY

[3] = target: Toll-like receptor 5 (Homo sapiens) (UniProt O60602); assay: Activity at human TLR5 expressed in HEK293 cells co-expressing secreted alkaline phosphatase assessed as induction of NF-kappaB/AP-1 promoter activity by measuring increase in secreted alkaline phosphatase level by spectrophotometric method; procedure, shortened: as §1
Sequence of Toll-like receptor 5 (Homo sapiens) (O60602 whole entry): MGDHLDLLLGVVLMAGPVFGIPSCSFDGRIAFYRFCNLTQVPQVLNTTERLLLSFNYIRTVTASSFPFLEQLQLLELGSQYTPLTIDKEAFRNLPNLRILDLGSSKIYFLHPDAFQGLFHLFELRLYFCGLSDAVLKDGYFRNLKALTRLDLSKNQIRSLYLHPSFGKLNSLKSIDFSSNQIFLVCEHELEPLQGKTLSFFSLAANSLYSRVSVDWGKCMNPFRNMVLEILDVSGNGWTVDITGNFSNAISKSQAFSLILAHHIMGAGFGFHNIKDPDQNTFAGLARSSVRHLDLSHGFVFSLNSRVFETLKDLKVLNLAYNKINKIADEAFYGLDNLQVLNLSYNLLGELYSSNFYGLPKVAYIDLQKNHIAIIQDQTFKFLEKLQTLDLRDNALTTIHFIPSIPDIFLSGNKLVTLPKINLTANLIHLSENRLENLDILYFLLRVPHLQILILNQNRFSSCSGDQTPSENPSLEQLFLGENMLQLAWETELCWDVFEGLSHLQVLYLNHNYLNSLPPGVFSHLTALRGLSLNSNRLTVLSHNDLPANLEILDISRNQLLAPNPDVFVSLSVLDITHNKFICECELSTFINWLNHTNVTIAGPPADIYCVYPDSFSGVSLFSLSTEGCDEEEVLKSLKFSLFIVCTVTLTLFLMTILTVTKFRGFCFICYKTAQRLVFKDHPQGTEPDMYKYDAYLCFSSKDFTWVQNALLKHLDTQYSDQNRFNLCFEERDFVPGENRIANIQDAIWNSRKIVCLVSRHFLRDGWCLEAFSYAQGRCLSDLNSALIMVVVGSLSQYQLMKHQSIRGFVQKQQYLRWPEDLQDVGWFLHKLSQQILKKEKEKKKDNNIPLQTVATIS

[4] = target: Toll-like receptor 2 (Homo sapiens) (UniProt O60603); assay: Activity at human TLR2 expressed in HEK293 cells co-expressing secreted alkaline phosphatase assessed as induction of NF-kappaB/AP-1 promoter activity by measuring increase in secreted alkaline phosphatase level by spectrophotometric method; procedure, shortened: as §1
Sequence of Toll-like receptor 2 (Homo sapiens) (O60603 whole entry): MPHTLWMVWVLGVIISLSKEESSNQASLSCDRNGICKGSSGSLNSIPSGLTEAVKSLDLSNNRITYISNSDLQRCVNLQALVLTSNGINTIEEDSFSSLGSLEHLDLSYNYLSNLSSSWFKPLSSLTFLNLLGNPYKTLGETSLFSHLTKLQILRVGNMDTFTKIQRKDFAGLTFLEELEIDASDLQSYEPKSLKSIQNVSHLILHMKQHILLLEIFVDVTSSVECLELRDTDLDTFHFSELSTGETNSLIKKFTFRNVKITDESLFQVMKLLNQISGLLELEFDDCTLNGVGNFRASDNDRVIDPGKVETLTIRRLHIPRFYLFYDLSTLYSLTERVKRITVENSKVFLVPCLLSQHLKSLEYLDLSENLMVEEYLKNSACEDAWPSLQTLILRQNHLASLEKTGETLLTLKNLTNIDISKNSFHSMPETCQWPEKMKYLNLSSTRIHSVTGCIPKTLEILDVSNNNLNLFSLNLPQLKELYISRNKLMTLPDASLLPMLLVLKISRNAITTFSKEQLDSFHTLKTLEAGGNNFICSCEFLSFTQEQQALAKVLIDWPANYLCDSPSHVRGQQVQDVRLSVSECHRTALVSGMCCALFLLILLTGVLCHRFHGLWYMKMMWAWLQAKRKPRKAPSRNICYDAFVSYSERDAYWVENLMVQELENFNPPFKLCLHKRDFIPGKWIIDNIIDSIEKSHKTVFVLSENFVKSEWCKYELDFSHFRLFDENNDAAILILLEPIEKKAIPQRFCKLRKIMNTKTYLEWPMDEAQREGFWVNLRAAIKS

[5] = target: T2, Toll-like receptor 9 (Homo sapiens) (UniProt Q9NR96); assay: Activity at human TLR9 expressed in HEK293 cells co-expressing secreted alkaline phosphatase assessed as induction of NF-kappaB/AP-1 promoter activity by measuring increase in secreted alkaline phosphatase level by spectrophotometric method; procedure, shortened: as §1
T2 sequence (whole entry): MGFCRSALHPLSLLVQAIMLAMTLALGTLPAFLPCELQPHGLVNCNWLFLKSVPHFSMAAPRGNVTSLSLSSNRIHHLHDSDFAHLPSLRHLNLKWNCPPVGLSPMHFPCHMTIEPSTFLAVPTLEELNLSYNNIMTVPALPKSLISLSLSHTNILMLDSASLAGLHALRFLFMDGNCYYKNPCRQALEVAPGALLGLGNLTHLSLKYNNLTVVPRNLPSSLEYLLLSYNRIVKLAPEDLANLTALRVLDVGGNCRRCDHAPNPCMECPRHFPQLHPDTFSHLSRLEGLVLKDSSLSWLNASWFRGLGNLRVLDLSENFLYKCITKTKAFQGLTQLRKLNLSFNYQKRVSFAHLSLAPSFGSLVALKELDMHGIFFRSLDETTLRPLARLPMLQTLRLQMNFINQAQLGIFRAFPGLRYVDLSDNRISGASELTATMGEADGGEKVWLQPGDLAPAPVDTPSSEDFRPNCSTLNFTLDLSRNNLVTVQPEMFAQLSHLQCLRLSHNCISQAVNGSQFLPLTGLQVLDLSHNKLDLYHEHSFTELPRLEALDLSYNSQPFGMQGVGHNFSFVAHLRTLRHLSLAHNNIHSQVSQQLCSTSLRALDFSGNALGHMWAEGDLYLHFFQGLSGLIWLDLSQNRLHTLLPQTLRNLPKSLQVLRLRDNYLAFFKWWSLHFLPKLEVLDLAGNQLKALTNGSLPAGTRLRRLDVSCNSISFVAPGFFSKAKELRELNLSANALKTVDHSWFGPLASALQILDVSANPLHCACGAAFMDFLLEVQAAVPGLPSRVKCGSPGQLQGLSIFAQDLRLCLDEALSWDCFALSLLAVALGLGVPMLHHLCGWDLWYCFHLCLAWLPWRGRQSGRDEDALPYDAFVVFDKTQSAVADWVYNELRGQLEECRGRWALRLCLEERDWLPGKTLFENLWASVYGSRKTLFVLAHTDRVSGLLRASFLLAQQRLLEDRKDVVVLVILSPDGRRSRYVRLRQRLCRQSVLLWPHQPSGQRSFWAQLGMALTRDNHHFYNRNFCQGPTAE

SMILES | Activity [1] | Activity [2] | EC50 (Toll-like receptor 8) [nM] | Activity [3] | Activity [4] | Activity [5]
CCCCNc1nc(N)nc(C)c1CCCN(C)CCOC | inactive | inactive | 203 | inactive | inactive | inactive
CCCCNc1nc(N)nc(C)c1CCCn1cncn1 | inactive | inactive | 1050 | inactive | inactive | inactive
CCCCNc1nc(N)nc(C)c1CCCn1ccc2ccccc21 | inactive | inactive | 1100 | inactive | inactive | inactive
C#Cc1c(C)nc(N)nc1NCCCC | inactive | inactive | 4900 | inactive | inactive | inactive
CCCCNc1nc(N)nc(C)c1CCCCCc1ccccc1 | inactive | inactive | 830 | inactive | inactive | inactive
CCCCNc1nc(N)nc(C)c1CCCn1c(C)nc2ccccc21 | inactive | inactive | 366 | inactive | inactive | inactive
CCCCNc1nc(N)nc(C)c1CCCC1CCCCC1 | inactive | inactive |  | inactive | inactive | inactive
CCCCNc1nc(N)nc(C)c1CCCC | inactive | inactive | 780 | inactive | inactive | inactive
CCCCNc1nc(N)nc(C)c1CC | inactive | inactive | 1660 | inactive | inactive | inactive
CCCCNc1nc(N)nc(C)c1CCCCO | inactive | inactive | 1310 | inactive | inactive | inactive
CCCCNc1nc(N)nc(C)c1C#C[Si](C)(C)C | inactive | inactive | 9240 | inactive | inactive | inactive
CCCCNc1nc(N)nc(C)c1CCCN(CC)CC | inactive | inactive | 254 | inactive | inactive | inactive
CCCCNc1nc(N)nc(C)c1CCCN1CCNCC1 | inactive | inactive | 500 | inactive | inactive | inactive
CCCCNc1nc(N)nc(C)c1C#CCN1CCCCC1 | inactive | inactive | 3790 | inactive | inactive | inactive
CCCCNc1nc(N)nc(C)c1CCCN1C(=O)c2ccccc2C1=O | inactive | inactive | 453 | inactive | inactive | inactive
CCCCNc1nc(N)nc(C)c1CCCN1CCSCC1 | inactive | inactive | 167 | inactive | inactive | inactive
CCCCNc1nc(N)nc(C)c1CCCN1CCN(C(=O)OC(C)(C)C)CC1 | inactive | inactive | 300 | inactive | inactive | inactive
CCCCNc1nc(N)nc(C)c1CCCN1CCN(C)CC1 | inactive | inactive | 179 | inactive | inactive | inactive
CCCCNc1nc(N)nc(C)c1C#CCc1ccccc1 | inactive | inactive |  | inactive | inactive | inactive
CCCC#Cc1c(C)nc(N)nc1NCCCC | inactive | inactive | 5000 | inactive | inactive | inactive
CCCCCc1c(C)nc(N)nc1NCCCC | inactive | inactive | 1220 | inactive | inactive | inactive
CCCCNc1nc(N)nc(C)c1CCCCc1ccccc1 | inactive | inactive | 857 | inactive | inactive | inactive
CCCCNc1nc(N)nc(C)c1CCc1ccccc1 | inactive | inactive | 1190 | inactive | inactive | inactive
CCCCNc1nc(N)nc(C)c1CCCN1CCOCC1 | inactive | inactive | 280 | inactive | inactive | inactive
CCCCNc1nc(N)nc(C)c1C | inactive | inactive | 3280 | inactive | inactive | inactive
